Results collected from several papers.
Lines come from different studies, so protocols differ.
DHFR: Dihydrofolate reductase (DHFR, Homo sapiens, UniProt P00374)
TYRO3: Tyrosine-protein kinase receptor TYRO3 (TYRO3, Homo sapiens, UniProt Q06418)
FLT3: Receptor-type tyrosine-protein kinase FLT3 (FLT3, Homo sapiens, UniProt P36888)
ROCK1: Rho-associated protein kinase 1 (ROCK1, Homo sapiens, UniProt Q13464)
EAPA: Endothiapepsin (EAPA, Cryphonectria parasitica, UniProt P11838)
Aldo-keto reductase family 1 member B1: Aldo-keto reductase family 1 member B1 (Bos taurus, UniProt P16116)
FAAH: Fatty-acid amide hydrolase 1 (FAAH, Homo sapiens, UniProt O00519)
PTGS1: Prostaglandin G/H synthase 1 (PTGS1, Homo sapiens, UniProt P23219)
F2: Prothrombin (F2, Bos taurus, UniProt P00735)

Compound | target | test | conditions | IC50
Clc1ccc(Cn2c(-c3ccc(Cl)cc3)nc3ccccc32)cc1 | DHFR | enzyme activity, inhibitor |  | 10.6 µM
Cc1ccc(NC(=O)c2ccc(C)c(C(F)(F)F)c2)cc1C#Cc1nn(C2CCC(O)CC2)c2ncnc(N)c12 (centres unmarked) | TYRO3 | enzyme activity, inhibitor, radiometric |  | 0.351 µM
Cc1cnc(-c2ccc(-c3ccc(NC(=O)Nc4c(F)cc(F)cc4F)cc3F)c3c2C(=O)NC3)[nH]1 | Aurora kinase A (AURKA, Homo sapiens, UniProt O14965) | enzyme activity, inhibitor |  | 0.00038 µM
Fc1ccc(C2CCN(c3nc(-c4ccccn4)nc4ccccc34)C2)cc1 (centres unmarked) | Sterol 14-alpha demethylase (CYP51, Trypanosoma cruzi, UniProt Q7Z1V1) | enzyme activity, inhibitor, fluorescence |  | > 100 µM
O=C(O)c1ccnc2c(O)cccc12 | Gamma-butyrobetaine dioxygenase (BBOX1, Homo sapiens, UniProt O75936) | enzyme activity, inhibitor |  | 111 µM
c1ccc(-c2cccc(Nc3nccc(NC4CCCCC4)n3)c2)cc1 | FLT3 | enzyme activity, inhibitor |  | > 12 µM
CC(C)(C)n1nc(-c2ccc3nc(OC4CC4)ccc3c2)c(C(N)=O)c1N | ROCK1 | cell-free assay |  | > 10 µM
O=C1NCCc2sc(-c3ccncc3)cc21 | Casein kinase I isoform delta (CSNK1D, Homo sapiens, UniProt P48730) | enzyme activity, inhibitor |  | 1.4 µM
NNC(COCc1ccccc1)c1nnnn1CCc1ccc(O)cc1 (centres unmarked) | EAPA | enzyme activity, inhibitor, fluorescence |  | 89.3 µM
CC[C@@H](C)Nc1ccnc(Nc2cccc(-c3cccnc3)c2)n1 | FLT3 | enzyme activity, inhibitor |  | < 0.006 µM
CC(=N/N=c1\scc(-c2ccc(Br)cc2)n1-c1cccc2ccccc12)C12CC3CC(CC(C3)C1)C2 | Aldo-keto reductase family 1 member B1 | enzyme activity, inhibitor, absorbance |  | 12.9 µM
O=C(Oc1nsnc1N1CCc2ccccc2C1)N1CCCCC1 | FAAH | enzyme activity, inhibitor | cell membranes | 0.017 µM
CNc1ccnc(Nc2cccc(-c3cccnc3)c2)n1 | FLT3 | enzyme activity, inhibitor |  | 0.204 µM
CSCC[C@H](NC(=O)[C@H](Cc1c[nH]c2ccccc12)NC(=O)CNC(=O)[C@H](Cc1ccc(O)cc1)NC(=O)[C@H](C)NC(=O)[C@@H](CCC(=O)O)NC(=O)CN1CCN(CC(=O)O)CCN(CC(=O)O)CCN(CC(=O)O)CC1)C(=O)N[C@@H](CC(=O)O)C(=O)N[C@@H](Cc1cccc2ccccc12)C(N)=O | Gastrin/cholecystokinin type B receptor (CCKBR, Homo sapiens, UniProt P32239) | ligand displacement, radioligand |  | 0.00351 µM
Cc1ccc(C(=O)Nc2ccc(Oc3cc4cnn(C)c4cc3-c3cn[nH]c3)c(F)c2)c(=O)n1-c1ccc(F)cc1 | TYRO3 | cell growth or viability, ATP luminescence |  | 0.028 µM
CN(C)c1ccc(Nc2nc(-c3ccncc3)nc3c2CC(N)CC3)cc1 (centres unmarked) | PTGS1 | enzyme activity, inhibitor |  | ~4.5 µM
O=C(Oc1nsnc1N1CCC(c2ccccc2)CC1)N1CCCCC1 | FAAH | enzyme activity, inhibitor | cell membranes | 1.48 µM
C/C(=N/N=c1/scc(-c2ccc(Br)cc2)n1-c1c(C)cccc1C)c1ccc2c(c1)OCCO2 | Aldo-keto reductase family 1 member B1 | enzyme activity, inhibitor, absorbance |  | 3.14 µM
N#Cc1ccc(Cn2ccc3c4c(N)nc(N)nc4ccc32)cc1 | DHFR | enzyme activity, inhibitor |  | 0.0068 µM
COc1cccc(-n2c(-c3ccc([N+](=O)[O-])cc3)cs/c2=N/N=C\c2c[nH]c3ccccc23)c1 | Aldo-keto reductase family 1 member B1 | enzyme activity, inhibitor, absorbance |  | 4.21 µM
CCCCNc1ccnc(Nc2cccc(-c3cccnc3)c2)n1 | FLT3 | enzyme activity, inhibitor |  | 0.123 µM
COc1ccc2c(Oc3ccc4c(C(=O)Nc5ccccc5N)cccc4c3)ccnc2c1 | Aurora kinase C (AURKC, Homo sapiens, UniProt Q9UQB9) | enzyme activity, inhibitor |  | > 0.5 µM

Compound | target | test | conditions | IC50
C/C(=N/N=c1/scc(-c2ccc(Cl)cc2)n1-c1ccc(F)cc1)c1ccc2c(c1)OCCO2 | Aldo-keto reductase family 1 member B1 | enzyme activity, inhibitor, absorbance |  | 9.63 µM
FC(F)(F)C1(Nc2ccnc(Nc3cccc(-c4cccnc4)c3)n2)CC1 | FLT3 | enzyme activity, inhibitor |  | < 0.006 µM
Cc1nccc2c1c(=O)n(C)c1cc(OC[C@@H](N)CC(C)C)c(C#N)cc21 | BMP-2-inducible protein kinase (BMP2K, Homo sapiens, UniProt Q9NSY1) | enzyme activity, inhibitor |  | 0.045 µM
O=C(Oc1nsnc1N1CCN(c2ccccc2)CC1)N1CCCCC1 | FAAH | enzyme activity, inhibitor | cell membranes | 0.209 µM
CC1=C(/C=C/C(C)=C/C=C/C(C)=C/CO)C(C)(C)CCC1 | F2 | enzyme activity, inhibitor, fluorescence |  | 531 µM
O=C(Nc1ccc(Br)cc1)N1CCC(n2c(=O)[nH]c3c(Br)cccc32)CC1 | Formamidopyrimidine-DNA glycosylase (Escherichia coli, UniProt P05523) | enzyme activity, inhibitor |  | > 100 µM
C[C@H]1OC(=O)/C=C/C(=O)[C@@H](OC(=O)CCC(=O)O)CCCCCCCC[C@H]1O | Stromelysin-1 (MMP3, Homo sapiens, UniProt P08254) | enzyme activity, inhibitor |  | 10 µM
O=C(Oc1nsnc1N1CCC2CCCCC2C1)N1CCCCC1 (centres unmarked) | FAAH | enzyme activity, inhibitor | cell membranes | 0.031 µM
CC(C)(C(=O)O)C1=C/C(=C\c2ccc(-c3ccccc3)cc2)c2ccc(F)cc21 | PTGS1 | enzyme activity in cells, inhibitor |  | 1.3 µM
CC(=N/N=c1\scc(-c2ccc(Br)cc2)n1-c1ccccc1)C12CC3CC(CC(C3)C1)C2 | Aldo-keto reductase family 1 member B1 | enzyme activity, inhibitor, absorbance |  | 4.4 µM
O=[N+]([O-])c1ccc(-c2nc3ccccc3n2Cc2ccccc2)cc1 | DHFR | enzyme activity, inhibitor |  | 12.3 µM
NNC(c1nnnn1CC(c1ccccc1)c1ccccc1)C1CCCCC1 (centres unmarked) | EAPA | enzyme activity, inhibitor, fluorescence |  | 96.8 µM
CC(C)(C)n1nc(-c2cnc3cc(OC4CC4)ccc3c2)c(C(N)=O)c1N | ROCK1 | cell-free assay |  | > 10 µM
C/C(=N/N=c1/scc(-c2ccc(Br)cc2)n1-c1ccccc1)c1ccc2c(c1)OCCO2 | Aldo-keto reductase family 1 member B1 | enzyme activity, inhibitor, absorbance |  | 5.96 µM
COc1cccc(-c2cccc(Nc3nccc(NC4CCCCC4)n3)c2)c1 | FLT3 | enzyme activity, inhibitor |  | 24.5 µM
O=C(Nc1cccnc1)N1CCC(Cc2cccc(Oc3ccc(C(F)(F)F)cn3)c2)CC1 | Monoglyceride lipase (MGLL, Homo sapiens, UniProt Q99685) | enzyme activity, inhibitor, absorbance |  | > 10 µM
C[C@@H]1Cc2ccccc2N1C(=O)NCCCCN(C)[C@@H]1Cc2cccc3[nH]c(=O)n(c23)C1 | 5-hydroxytryptamine receptor 2C (HTR2C, Homo sapiens, UniProt P28335) | ligand displacement, radioligand |  | > 10 µM
CC1=C(/C=C/C(C)=C/C=C/C(C)=C/C=O)C(C)(C)CCC1 | F2 | enzyme activity, inhibitor, fluorescence |  | 74 µg/mL
CC(C)Nc1ccnc(Nc2cccc(-c3ccncc3)c2)n1 | FLT3 | enzyme activity, inhibitor |  | 0.284 µM
O=C(O)c1ccc2nc(-c3ccc(OCc4ccccc4COc4ccc(-c5nc6ccc(C(=O)O)cc6[nH]5)cc4)cc3)[nH]c2c1 | DHFR | enzyme activity, inhibitor |  | > 250 µM
CCNc1ccnc(Nc2cccc(-c3cccnc3)c2)n1 | FLT3 | enzyme activity, inhibitor |  | 0.0475 µM
CN1CCN(c2ccc(Nc3ncc4cc(C#N)c(=O)n(C5CCCC5)c4n3)cc2)CC1 | Testis-specific serine/threonine-protein kinase 1 (TSSK1B, Homo sapiens, UniProt Q9BXA7) | enzyme activity, inhibitor |  | 0.116 µM
